This passage reports Activity and Activity_index results from ChEMBL document CHEMBL1157792, “Pachycladins A-E, prostate cancer invasion and migration inhibitory Eunicellin-based diterpenoids from the red sea soft coral Cladiella pachyclados” (J Nat Prod, 2010).

What all share (assay type): functional, cell-based
The test system of assay [1] is PC-3. The assay can be described thus: Antimigratory activity against human PC3 cells at 50 uM by wound-healing assay. In a few lines:
(§1)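 Confluent PC-3 monolayers (>90%) in RPMI with 10% FBS, scratched with a pipet tip, washed with PBS, then given compound in DMSO, in triplicate, with DMSO vehicle control. Incubated 24 h serum-starved at 37 °C, fixed and stained with Diff Quick. Migrated cells counted in three or more random 400× fields; mean (SEM) per field.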

Assay [2] relates to PC-3. The assay can be described thus: Antiinvasive activity against human PC3 cells at 50 uM by cultrex cell invasion assay. In a few lines: (§2)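 PC-3 cells (50 000 per well) in serum-free RPMI seeded into the top chamber of wells coated with basement membrane extract (4 h, 37 °C), with compound in the top chamber. Lower chamber: RPMI with 10% FBS, fibronectin and N-formyl-met-leu-phe (10 nM) as chemoattractants. After 24 h at 37 °C, invaded cells stained with calcein-AM for 1 h; fluorescence read at ex 485/em 520 nm.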

Assay [3] relates to PC-3. The assay can be described thus: Antimigratory activity against human PC3 cells at 10 uM by wound-healing assay. The essentials: as §1
For assay [4], the system named is PC-3. Kind of assay: Antiinvasive activity against human PC3 cells at 10 uM by cultrex cell invasion assay. The essentials:
as §2

Assay [5] deals with PC-3. Kind of assay: Antiproliferative activity against human PC3 cells at 50 uM after 96 hrs by MTT assay. The essentials: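 PC-3 cells (8 × 10^3 per well) allowed to attach for 24 h, then given serum-free RPMI with compound at 50, 20, 10 or 5 µM for 96 h at 37 °C, 5% CO2. MTT added for 4 h, formazan solubilized, absorbance read at 550 nm. Cell number taken from a hemocytometer-based standard curve; IC50 obtained by nonlinear regression of log concentration against cells/well.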
For orientation: Formazan colour is commonly taken as a measure of viable cells.

Assay [6] relates to PC-3. The assay can be described thus: Antimigratory activity against human PC3 cells at 200 uM by wound-healing assay. In a few lines:
as §1

Calls of active or inactive are those of the source. The calls are words filed in the database; no cut-off is given here.

As to `C=C1CC[C@H](C(C)C)[C@@H]2[C@H]1[C@H]1CC(=C)[C@@H](OC(C)=O)CC[C@@](C)(O)[C@@H]2O1`, the result in the assay on PC-3 [1] was Active.

For the compound `C=C1CC[C@H](C(C)C)[C@@H]2[C@H]1[C@H]1C[C@](C)(O)[C@@H](OC)CC[C@@](C)(O)[C@@H]2O1`, the result in the assay on PC-3 [2] and with PC-3 [1] was Active.

As for `CC(=O)O[C@]1(C)CC[C@H](C(C)C)[C@@H]2[C@H]1[C@H]1C[C@](C)(O)[C@@H](O)CC[C@@](C)(OC(C)=O)[C@@H]2O1`, the Activity_index entry in the assay on PC-3 [3] was “Active”. In the assay with PC-3 [4], the result was Active.

In the case of `C=C1CC[C@H](C(C)C)[C@@H]2[C@H]1[C@H]1CC(=C)[C@@H](O)CC[C@@](C)(OC(C)=O)[C@@H]2O1`, the result with PC-3 [1] was Active.

For `C=C1CC[C@H](C(C)C)[C@@H]2[C@H]1[C@H]1CC(=C)[C@]3(O)CC[C@@](C)(O3)[C@@H]2O1`, the outcome with PC-3 [1] was Active.

In the case of `C=C1CC[C@H](C(C)C)[C@@H]2[C@H]1[C@@H]1CC(=C)[C@@H](O)CC[C@](C)(O)[C@H]2O1`, in the assay with PC-3 [1], the result was Active.

With `C=C1CC[C@H](C(C)C)[C@@H]2[C@H]1[C@H]1CC(=C)[C@@H](OC(C)=O)CC[C@@](C)(OC(C)=O)[C@@H]2O1`, in the assay with PC-3 [1], the result was Active.

Take `C=C1CC[C@H](C(C)C)[C@@H]2[C@H]1[C@H]1C/C(C)=C\CC[C@@](C)(O)[C@@H]2O1`: in the assay with PC-3 [1], the outcome was Active.

Take `C=C1CC[C@H](C(C)C)[C@@H]2[C@H]1[C@H]1C[C@](C)(O)[C@@H](O)CC[C@@](C)(O)[C@@H]2O1`: the result in the assay with PC-3 [2] and in the assay with PC-3 [1] was Active.

As to `CC(=O)O[C@]1(C)CC[C@H](C(C)C)[C@@H]2[C@H]1[C@H]1C[C@]3(C)CCC[C@@](C)(O3)[C@@H]2O1`, the outcome in the assay on PC-3 [2] and in the assay with PC-3 [1] was Active.

In the case of `CCCC(=O)O[C@]1(C)CC[C@H](C(C)C)[C@@H]2[C@H]1[C@H]1C[C@](C)(O)[C@@H](O)CC[C@@](C)(OC(C)=O)[C@@H]2O1`, in the assay with PC-3 [5], the outcome was inactive. The outcome in the assay on PC-3 [2] and with PC-3 [1] was Active.

As to `C=C1C[C@H]2O[C@H]([C@@H]3[C@@H](C(C)C)[C@H](O)C[C@@](C)(OC(=O)CCC)[C@@H]32)[C@](C)(OC(C)=O)CC[C@@H]1O`, the result in the assay with PC-3 [1] was Active.

Turning to `C=C1C[C@H]2O[C@H]([C@@H]3[C@@H](C(C)C)[C@H](O)C[C@@](C)(OC(C)=O)[C@@H]32)[C@](C)(OC(C)=O)CC[C@@H]1O`, in the assay on PC-3 [1], the outcome was Active.

In the case of `C=C1CC[C@H](C(C)C)[C@@H]2[C@H]1[C@H]1C[C@](C)(O)[C@@H](O)CC[C@@](C)(OC(C)=O)[C@@H]2O1`, in the assay with PC-3 [1], the result was Active.

For `O=C1NC(=O)/C(=C/c2ccc(O)cc2)N1`, the outcome in the assay with PC-3 [6] was Active.

Consider `C=C1C[C@H]2O[C@H]([C@H]3[C@@H]2[C@](C)(OC(C)=O)CC[C@@H]3C(C)C)[C@@]2(C)CC[C@]1(O)O2`, for which, in the assay on PC-3 [1], the outcome was Active.
